Here are results for 16 compounds from ChEMBL document CHEMBL3352149, “Promiscuity and selectivity in covalent enzyme inhibition: a systematic study of electrophilic fragments” (J Med Chem, 2014).

Bounds are passed on as bounds.

Assay [1] deals with Escherichia coli. The assay is described as follows: Inhibition of Escherichia coli MetAP at 25 uM after 20 mins by HPLC analysis. In a few lines: (§1)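 Endpoint assay. Enzyme (50 nM) was preincubated with 25 μM compound for 20 min at 37 °C in 50 mM Tris pH 7.5, 100 mM NaCl, 100 μM CoCl2, 0.075% BSA. MGMM substrate (400 μM) was then added for 15 min (human MetAP-1) or 20 min (E. coli MetAP). Reactions were stopped with TFA. GMM product was quantified by RP-HPLC, UV 214 nm. Triplicate.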

The target in assay [2] is Methionine aminopeptidase 1 (Homo sapiens) (UniProt P53582). As to the kind of experiment: Inhibition of human MetAP at 25 uM after 20 mins by HPLC analysis. The gist of the method:
as §1

In assay [3] the test system is Escherichia coli. As to the kind of experiment: Inhibition of wild-type Escherichia coli MurA compound preincubated for 10 mins before substrate addition at 25 uM measured after 15 mins by LC-MS method.
Assay [4] has as its system Escherichia coli. As to the kind of experiment: Inhibition of wild-type Escherichia coli MurB compound preincubated for 10 mins before substrate addition at 25 uM measured after 15 mins by LC-MS method. In a few lines: (§2)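 E. coli wild-type enzyme (4 nM) was preincubated with 25 μM compound for 10 min at 37 °C. Enzymatically generated nucleotide-sugar substrate (~200 μM) plus ATP (~200 μM), or NADPH 200 μM for MurB, was added for 10 min. Reactions were started with amino-acid cosubstrate (MurC–F) or EP-UNAG (MurB), run 15 min at 37 °C, and quenched with formic acid. Product was measured by negative-ESI LC-MS EIC peak area. MgCl2: MurC 10, MurD/E 2, MurF 5 mM; MurB had 5 mM KCl. All in 50 mM NH4HCO3, 0.07% BSA, 1% DMSO; triplicate.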

Assay [5] concerns Escherichia coli. The assay is described as follows: Inhibition of wild-type Escherichia coli MurC compound preincubated for 10 mins before substrate addition at 25 uM measured after 15 mins by LC-MS method. In a few lines: as §2
For assay [6], the system named is Escherichia coli. The assay is described as follows: Inhibition of wild-type Escherichia coli MurD compound preincubated for 10 mins before substrate addition at 25 uM measured after 15 mins by LC-MS method. In a few lines: as §2
The test system of assay [7] is Escherichia coli. The assay is described as follows: Inhibition of wild-type Escherichia coli MurE compound preincubated for 10 mins before substrate addition at 25 uM measured after 15 mins by LC-MS method. In a few lines:
as §2

Assay [8] deals with Escherichia coli. The assay is described as follows: Inhibition of wild-type Escherichia coli MurF compound preincubated for 10 mins before substrate addition at 25 uM measured after 15 mins by LC-MS method. The gist of the method:
as §2

Assay [9] is described as follows: GSH reactivity of the compound assessed as adducts formation by RP-HPLC analysis. In a few lines:
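Fresh aqueous glutathione (10 mM solution) was added to 50 mM Tris-maleate buffer, pH 7.5. The reaction was started with compound from 10 mM DMSO stock (final 250 μM). Mixtures were followed by reversed-phase HPLC on an ODS column with a gradient to 100% B; rate constants are given in l·mol⁻¹·s⁻¹.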

The target of assay [10] is Genome polyprotein (dengue virus type 2) (UniProt P12823). As to the kind of experiment: Inhibition of Dengue virus serotype 2 NS2B-NS3 protease at 50 uM.
The target of assay [11] is Genome polyprotein (West Nile virus) (UniProt P06935). The assay is described as follows: Inhibition of West Nile virus NS2B-NS3 protease at 50 uM.
The next assay has as its target Prothrombin (Bos taurus) (UniProt P00735). The assay is described as follows: Inhibition of Bovine thrombin using Boc-Val-Pro-Arg-AMC as substrate compound preincubated at 25 uM for 15 mins by fluorescence assay. The gist of the method:
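Bovine thrombin (final 10 nM) was preincubated 15 min with 25 μM compound in 50 mM Tris-HCl pH 7.5, 150 mM NaCl, 0.05% Tween 20. The reaction was started with Boc-Val-Pro-Arg-AMC (50 μM final). Fluorescence (ex 355/em 460 nm) was monitored continuously for 10 min; activity taken as slope (RFU/s). Triplicate.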

Sequence of Genome polyprotein (West Nile virus) (P06935 whole entry): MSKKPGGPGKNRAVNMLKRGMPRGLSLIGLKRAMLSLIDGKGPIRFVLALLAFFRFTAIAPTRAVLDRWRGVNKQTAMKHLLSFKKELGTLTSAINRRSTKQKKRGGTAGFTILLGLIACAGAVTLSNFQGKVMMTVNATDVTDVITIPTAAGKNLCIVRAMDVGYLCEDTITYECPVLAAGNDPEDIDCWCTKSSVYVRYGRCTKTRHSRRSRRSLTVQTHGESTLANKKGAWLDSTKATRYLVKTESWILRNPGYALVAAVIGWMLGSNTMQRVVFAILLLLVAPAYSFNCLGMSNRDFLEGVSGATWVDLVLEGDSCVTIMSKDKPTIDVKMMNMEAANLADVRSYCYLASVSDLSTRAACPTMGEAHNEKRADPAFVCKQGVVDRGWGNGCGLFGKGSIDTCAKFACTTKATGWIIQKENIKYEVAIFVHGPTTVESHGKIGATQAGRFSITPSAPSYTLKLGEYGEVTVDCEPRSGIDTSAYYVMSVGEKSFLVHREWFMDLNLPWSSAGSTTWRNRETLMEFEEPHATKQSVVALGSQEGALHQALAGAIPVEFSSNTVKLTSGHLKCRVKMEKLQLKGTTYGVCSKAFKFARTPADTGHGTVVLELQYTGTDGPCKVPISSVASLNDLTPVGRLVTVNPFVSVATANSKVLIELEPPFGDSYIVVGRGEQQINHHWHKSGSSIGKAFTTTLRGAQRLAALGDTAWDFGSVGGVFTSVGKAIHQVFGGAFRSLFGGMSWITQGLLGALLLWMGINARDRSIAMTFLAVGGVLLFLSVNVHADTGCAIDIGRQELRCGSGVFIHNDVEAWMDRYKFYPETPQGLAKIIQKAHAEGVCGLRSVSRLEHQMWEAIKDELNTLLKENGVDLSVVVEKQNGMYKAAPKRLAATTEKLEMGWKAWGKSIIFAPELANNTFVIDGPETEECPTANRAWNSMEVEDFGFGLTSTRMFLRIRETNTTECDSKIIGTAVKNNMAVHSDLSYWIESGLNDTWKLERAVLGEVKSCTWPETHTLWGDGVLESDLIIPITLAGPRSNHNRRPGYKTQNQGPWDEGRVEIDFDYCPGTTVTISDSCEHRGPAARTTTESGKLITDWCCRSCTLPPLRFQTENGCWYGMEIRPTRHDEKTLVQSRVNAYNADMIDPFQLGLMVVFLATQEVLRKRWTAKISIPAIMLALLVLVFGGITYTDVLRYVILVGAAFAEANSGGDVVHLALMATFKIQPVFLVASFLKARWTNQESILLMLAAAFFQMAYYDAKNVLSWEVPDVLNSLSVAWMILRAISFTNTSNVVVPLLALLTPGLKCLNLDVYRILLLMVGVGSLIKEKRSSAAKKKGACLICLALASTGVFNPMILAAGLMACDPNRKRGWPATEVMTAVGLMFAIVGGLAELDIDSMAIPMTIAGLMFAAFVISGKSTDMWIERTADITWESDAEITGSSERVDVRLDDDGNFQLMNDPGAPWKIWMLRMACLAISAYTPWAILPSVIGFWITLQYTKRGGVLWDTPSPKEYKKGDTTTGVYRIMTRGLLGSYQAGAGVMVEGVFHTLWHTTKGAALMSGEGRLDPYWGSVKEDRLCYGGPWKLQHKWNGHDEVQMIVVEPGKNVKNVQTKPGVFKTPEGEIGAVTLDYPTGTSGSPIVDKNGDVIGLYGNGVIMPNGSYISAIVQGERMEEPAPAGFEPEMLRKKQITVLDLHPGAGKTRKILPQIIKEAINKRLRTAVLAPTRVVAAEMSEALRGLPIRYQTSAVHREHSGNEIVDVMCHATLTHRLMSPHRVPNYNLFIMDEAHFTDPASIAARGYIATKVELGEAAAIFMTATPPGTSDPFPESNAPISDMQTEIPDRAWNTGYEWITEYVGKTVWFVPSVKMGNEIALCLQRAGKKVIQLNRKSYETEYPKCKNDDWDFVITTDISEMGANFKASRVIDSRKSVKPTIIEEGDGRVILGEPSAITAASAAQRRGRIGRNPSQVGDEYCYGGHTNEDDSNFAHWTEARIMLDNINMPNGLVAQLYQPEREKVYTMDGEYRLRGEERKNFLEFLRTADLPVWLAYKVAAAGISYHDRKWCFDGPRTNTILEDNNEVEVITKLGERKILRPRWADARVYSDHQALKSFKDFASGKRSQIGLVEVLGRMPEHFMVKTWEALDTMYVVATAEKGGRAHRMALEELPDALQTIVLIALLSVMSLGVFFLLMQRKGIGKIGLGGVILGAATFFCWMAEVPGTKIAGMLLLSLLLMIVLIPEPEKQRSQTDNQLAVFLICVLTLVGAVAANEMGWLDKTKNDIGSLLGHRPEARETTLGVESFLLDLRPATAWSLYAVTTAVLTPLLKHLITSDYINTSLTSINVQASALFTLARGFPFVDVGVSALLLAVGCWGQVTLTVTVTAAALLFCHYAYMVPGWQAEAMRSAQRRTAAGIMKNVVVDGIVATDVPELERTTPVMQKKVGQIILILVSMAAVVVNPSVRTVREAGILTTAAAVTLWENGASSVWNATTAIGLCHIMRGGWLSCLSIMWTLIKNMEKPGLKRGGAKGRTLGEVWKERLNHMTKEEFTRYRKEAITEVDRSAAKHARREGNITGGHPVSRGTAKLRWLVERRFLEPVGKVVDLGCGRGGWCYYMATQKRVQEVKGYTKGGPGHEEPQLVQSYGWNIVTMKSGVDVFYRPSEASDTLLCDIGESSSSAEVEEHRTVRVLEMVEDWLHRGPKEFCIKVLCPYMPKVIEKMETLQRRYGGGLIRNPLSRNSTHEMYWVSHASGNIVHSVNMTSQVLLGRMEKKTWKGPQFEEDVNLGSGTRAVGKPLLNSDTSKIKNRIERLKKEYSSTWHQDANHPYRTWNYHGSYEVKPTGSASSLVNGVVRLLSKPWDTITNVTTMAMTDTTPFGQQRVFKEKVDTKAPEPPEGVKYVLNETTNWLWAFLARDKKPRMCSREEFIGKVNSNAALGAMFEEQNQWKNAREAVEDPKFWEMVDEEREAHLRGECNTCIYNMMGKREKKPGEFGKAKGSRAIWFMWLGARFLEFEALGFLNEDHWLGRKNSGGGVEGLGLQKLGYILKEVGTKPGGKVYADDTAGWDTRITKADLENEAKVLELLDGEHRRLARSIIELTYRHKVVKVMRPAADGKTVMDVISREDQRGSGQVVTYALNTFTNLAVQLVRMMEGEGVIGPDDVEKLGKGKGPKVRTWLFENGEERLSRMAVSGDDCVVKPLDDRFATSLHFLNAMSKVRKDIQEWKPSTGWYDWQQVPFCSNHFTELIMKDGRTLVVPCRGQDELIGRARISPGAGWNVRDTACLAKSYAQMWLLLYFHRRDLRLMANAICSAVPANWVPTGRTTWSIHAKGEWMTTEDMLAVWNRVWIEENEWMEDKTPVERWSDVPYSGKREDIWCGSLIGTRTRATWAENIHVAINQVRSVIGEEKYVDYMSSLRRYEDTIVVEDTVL

Regarding `C=CCNCc1ccccc1`, the inhibition (in the assay with Escherichia coli [1]; in assay [2]; with Escherichia coli [3]; in the assay on Escherichia coli [4]; with Escherichia coli [5]; in the assay on Escherichia coli [6]) was less than 15% throughout. Also, the inhibition (in the assay on Escherichia coli [7]; in the assay on Escherichia coli [8]; in assay [10]; in assay [11]; on Prothrombin (Bos taurus)) was less than 15% each time. Besides, the Activity in assay [9] is less than 0.1 L/mol/s.
In the case of `O=C(CCl)NC1CCCC1`, the inhibition (in the assay on Escherichia coli [1]; in [2]; with Escherichia coli [3]; in the assay on Escherichia coli [4]; with Escherichia coli [5]; with Escherichia coli [6]) was less than 15% in each case. Further, the inhibition (in the assay on Escherichia coli [7]; in the assay with Escherichia coli [8]; in [10]; in assay [11]; on Prothrombin (Bos taurus)) was less than 15% each time. Besides, the Activity in [9] was less than 0.1 L/mol/s.
Take `O=C(CCl)NCc1ccccc1`: the inhibition (with Escherichia coli [1]; in [2]; in the assay with Escherichia coli [3]; in the assay on Escherichia coli [4]; with Escherichia coli [5]; in the assay with Escherichia coli [6]) was less than 15% throughout. Further, the inhibition (in the assay on Escherichia coli [7]; in the assay with Escherichia coli [8]; in [10]; in assay [11]; against Prothrombin (Bos taurus)) was less than 15% throughout. Further, in [9], the Activity was less than 0.1 L/mol/s.
`CCCCC(NC(=O)CC#N)C(=O)OC` (configuration not stated): the inhibition (in the assay with Escherichia coli [1]; in assay [2]; in the assay with Escherichia coli [3]; with Escherichia coli [4]; with Escherichia coli [5]; in the assay on Escherichia coli [6]) was less than 15% in each case. Further, the inhibition with Escherichia coli [7] was less than 15%; in the assay on Escherichia coli [8] it was less than 15%; in [10], less than 15%; in assay [11] it was 18%; on Prothrombin (Bos taurus) it was less than 15%. The Activity in assay [9] is less than 0.1 L/mol/s.
Turning to `C=CCNCCc1ccccc1`, the inhibition (in the assay with Escherichia coli [1]; in assay [2]; in the assay on Escherichia coli [3]; in the assay on Escherichia coli [4]; in the assay on Escherichia coli [5]; in the assay on Escherichia coli [6]) was less than 15% each time. The inhibition (with Escherichia coli [7]; in the assay with Escherichia coli [8]; in assay [10]; in assay [11]; on Prothrombin (Bos taurus)) was less than 15% each time. Further, the Activity in [9] was less than 0.1 L/mol/s.
Turning to `COc1ccc(NC(=O)CCl)cc1`, the inhibition (with Escherichia coli [1]; in assay [2]; with Escherichia coli [3]; in the assay with Escherichia coli [4]; in the assay with Escherichia coli [5]; in the assay on Escherichia coli [6]) was less than 15% throughout. Moreover, the inhibition (in the assay with Escherichia coli [7]; in the assay with Escherichia coli [8]; in assay [10]; in [11]; against Prothrombin (Bos taurus)) was less than 15% in each case. Also, the Activity in [9] was less than 0.1 L/mol/s.
Take `COc1ccc(NC(=O)CC#N)cc1`: the inhibition (with Escherichia coli [1]; in assay [2]; in the assay on Escherichia coli [3]; in the assay on Escherichia coli [4]; in the assay with Escherichia coli [5]; with Escherichia coli [6]) was less than 15% each time. The inhibition was 15% in the assay with Escherichia coli [7]; less than 15% in the assay on Escherichia coli [8]; less than 15% in assay [10]; 16% in assay [11]; less than 15% against Prothrombin (Bos taurus). Also, the Activity in [9] was less than 0.1 L/mol/s.
As for `CCCCC(N)C(=O)OC` (configuration not stated), the inhibition with Escherichia coli [1] was less than 15%; in assay [2], less than 15%; in the assay with Escherichia coli [3], less than 15%; with Escherichia coli [4], less than 22%; in the assay with Escherichia coli [5] it was less than 15%; in the assay with Escherichia coli [6], 18%. Moreover, the inhibition was 17% with Escherichia coli [7]; less than 15% in the assay on Escherichia coli [8]; less than 15% in [10]; less than 15% in assay [11]; less than 15% against Prothrombin (Bos taurus). Moreover, the Activity in assay [9] was less than 0.1 L/mol/s.
For the compound `N#CCC(=O)NC1CCCC1`, the inhibition (in the assay with Escherichia coli [1]; in [2]; in the assay on Escherichia coli [3]; in the assay with Escherichia coli [4]; in the assay on Escherichia coli [5]; in the assay on Escherichia coli [6]) was less than 15% throughout. For the same compound, the inhibition with Escherichia coli [7] is 16%; in the assay on Escherichia coli [8], less than 15%; in assay [10], less than 15%; in [11], less than 15%; on Prothrombin (Bos taurus), less than 15%. For the same compound, in assay [9], the Activity was less than 0.1 L/mol/s.
Consider `Cc1ccc(NC(=O)CCl)cc1`, for which the inhibition (in the assay on Escherichia coli [1]; in assay [2]; with Escherichia coli [3]; with Escherichia coli [4]; with Escherichia coli [5]; with Escherichia coli [6]) was less than 15% each time. Besides, the inhibition (in the assay on Escherichia coli [7]; in the assay on Escherichia coli [8]; in assay [10]; in [11]; against Prothrombin (Bos taurus)) was less than 15% throughout. In addition, in assay [9], the Activity was less than 0.1 L/mol/s.
For the compound `C=CCNc1ccc(F)cc1`, the inhibition in the assay with Escherichia coli [1] is less than 15%; in assay [2], less than 15%; with Escherichia coli [3] it was less than 15%; in the assay with Escherichia coli [4] it was 17%; in the assay on Escherichia coli [5], less than 15%; in the assay with Escherichia coli [6], less than 15%. The inhibition (in the assay with Escherichia coli [7]; with Escherichia coli [8]; in assay [10]; in assay [11]; on Prothrombin (Bos taurus)) was less than 15% each time. The Activity in assay [9] was less than 0.1 L/mol/s.
Consider `C[S+](C)CC(=O)NCCc1ccccc1`, for which the inhibition (with Escherichia coli [1]; in assay [2]; with Escherichia coli [3]; in the assay on Escherichia coli [4]; in the assay with Escherichia coli [5]; with Escherichia coli [6]) was less than 15% throughout. In addition, the inhibition (with Escherichia coli [7]; in the assay on Escherichia coli [8]; in [10]; in assay [11]; against Prothrombin (Bos taurus)) was less than 15% in each case.
Take `C[S+](C)CC(=O)NCc1ccccc1`: the inhibition (in the assay with Escherichia coli [1]; in [2]; in the assay with Escherichia coli [3]; in the assay with Escherichia coli [4]; in the assay on Escherichia coli [5]; with Escherichia coli [6]) was less than 15% throughout. Moreover, the inhibition (with Escherichia coli [7]; in the assay on Escherichia coli [8]; in assay [10]; in [11]; against Prothrombin (Bos taurus)) was less than 15% in each case.
As for `C[S+](C)CC(=O)Nc1ccc(F)cc1`, the inhibition (in the assay with Escherichia coli [1]; in assay [2]; with Escherichia coli [3]; in the assay with Escherichia coli [4]; with Escherichia coli [5]; with Escherichia coli [6]) was less than 15% each time. In addition, the inhibition in the assay with Escherichia coli [7] was 15%; in the assay with Escherichia coli [8], less than 15%; in assay [10] it was less than 15%; in assay [11] it was less than 15%; on Prothrombin (Bos taurus) it was less than 15%.
With `CNC(=O)C[S+](C)C`, the inhibition is less than 15% with Escherichia coli [1]; less than 15% in assay [2]; less than 15% in the assay with Escherichia coli [3]; less than 15% in the assay with Escherichia coli [4]; 14% in the assay on Escherichia coli [5]; less than 15% with Escherichia coli [6]. Further, the inhibition with Escherichia coli [7] is 20%; in the assay on Escherichia coli [8], less than 15%; in assay [10], less than 15%; in assay [11] it was less than 15%; on Prothrombin (Bos taurus) it was less than 15%.
`C[S+](C)CC(=O)NC1CCCC1`: the inhibition (in the assay with Escherichia coli [1]; in [2]; in the assay on Escherichia coli [3]; in the assay on Escherichia coli [4]; in the assay with Escherichia coli [5]; in the assay with Escherichia coli [6]) was less than 15% each time. Also, the inhibition was 17% in the assay on Escherichia coli [7]; less than 15% in the assay with Escherichia coli [8]; less than 15% in assay [10]; less than 15% in [11]; less than 15% at Prothrombin (Bos taurus).
